Experimental data reported in ChEMBL document CHEMBL3792341, “Substituted quinazolinones as kinase inhibitors endowed with anti-fibrotic properties” (Eur J Med Chem, 2016).
Activity calls are given as the source filed them. The calls are words filed in the database; no cut-off is given here.

Key:
[1] = Reduction of TIMP1 mRNA expression in human HSC cells at 1 uM by RT-PCR analysis; assay type: functional, cell-based
Method in brief: (§1)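 HSCs or ISEMFs were treated with compound for 24 h. Total RNA was extracted and DNase I-treated, then used for quantitative PCR of the target transcript. Values were normalized to 18S rRNA and relative change was calculated by the ΔΔCT method. Triplicate per isolated cell batch.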

[2] = Reduction of FN1 mRNA expression in crohn's disease patient isolated ISEMF at 1 uM by RT-PCR analysis; assay type: functional; settings: Homo sapiens; method in brief: as §1
[3] = target: Proto-oncogene tyrosine-protein kinase Src (Homo sapiens) (UniProt P12931); assay: Inhibition of human Src using myelin basic protein as substrate at 1 uM measured after 20 mins at 30 degC by liquid scintillation counting method in presence of [gamma-32P]-ATP
Proto-oncogene tyrosine-protein kinase Src (Homo sapiens), sequence (P12931 2-536 limits assumed): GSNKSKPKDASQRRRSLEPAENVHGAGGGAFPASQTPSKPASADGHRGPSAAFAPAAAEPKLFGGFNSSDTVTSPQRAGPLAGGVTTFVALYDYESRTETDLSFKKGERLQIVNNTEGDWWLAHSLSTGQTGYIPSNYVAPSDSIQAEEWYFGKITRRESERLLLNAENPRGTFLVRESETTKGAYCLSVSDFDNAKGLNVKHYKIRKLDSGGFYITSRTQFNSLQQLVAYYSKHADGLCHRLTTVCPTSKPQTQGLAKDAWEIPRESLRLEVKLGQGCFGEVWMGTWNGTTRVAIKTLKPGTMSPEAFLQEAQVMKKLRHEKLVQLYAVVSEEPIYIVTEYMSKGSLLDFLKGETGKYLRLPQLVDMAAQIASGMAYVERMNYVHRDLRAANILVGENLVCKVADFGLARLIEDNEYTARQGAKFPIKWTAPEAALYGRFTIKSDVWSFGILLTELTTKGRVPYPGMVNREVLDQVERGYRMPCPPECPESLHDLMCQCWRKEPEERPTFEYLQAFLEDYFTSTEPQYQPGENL

[4] = target: Tyrosine-protein kinase ABL1 (Homo sapiens) (UniProt P00519); assay: Inhibition of human Abl1 using myelin basic protein as substrate at 1 uM measured after 20 mins at 30 degC by liquid scintillation counting method in presence of [gamma-32P]-ATP
Tyrosine-protein kinase ABL1 (Homo sapiens), sequence (P00519 whole entry): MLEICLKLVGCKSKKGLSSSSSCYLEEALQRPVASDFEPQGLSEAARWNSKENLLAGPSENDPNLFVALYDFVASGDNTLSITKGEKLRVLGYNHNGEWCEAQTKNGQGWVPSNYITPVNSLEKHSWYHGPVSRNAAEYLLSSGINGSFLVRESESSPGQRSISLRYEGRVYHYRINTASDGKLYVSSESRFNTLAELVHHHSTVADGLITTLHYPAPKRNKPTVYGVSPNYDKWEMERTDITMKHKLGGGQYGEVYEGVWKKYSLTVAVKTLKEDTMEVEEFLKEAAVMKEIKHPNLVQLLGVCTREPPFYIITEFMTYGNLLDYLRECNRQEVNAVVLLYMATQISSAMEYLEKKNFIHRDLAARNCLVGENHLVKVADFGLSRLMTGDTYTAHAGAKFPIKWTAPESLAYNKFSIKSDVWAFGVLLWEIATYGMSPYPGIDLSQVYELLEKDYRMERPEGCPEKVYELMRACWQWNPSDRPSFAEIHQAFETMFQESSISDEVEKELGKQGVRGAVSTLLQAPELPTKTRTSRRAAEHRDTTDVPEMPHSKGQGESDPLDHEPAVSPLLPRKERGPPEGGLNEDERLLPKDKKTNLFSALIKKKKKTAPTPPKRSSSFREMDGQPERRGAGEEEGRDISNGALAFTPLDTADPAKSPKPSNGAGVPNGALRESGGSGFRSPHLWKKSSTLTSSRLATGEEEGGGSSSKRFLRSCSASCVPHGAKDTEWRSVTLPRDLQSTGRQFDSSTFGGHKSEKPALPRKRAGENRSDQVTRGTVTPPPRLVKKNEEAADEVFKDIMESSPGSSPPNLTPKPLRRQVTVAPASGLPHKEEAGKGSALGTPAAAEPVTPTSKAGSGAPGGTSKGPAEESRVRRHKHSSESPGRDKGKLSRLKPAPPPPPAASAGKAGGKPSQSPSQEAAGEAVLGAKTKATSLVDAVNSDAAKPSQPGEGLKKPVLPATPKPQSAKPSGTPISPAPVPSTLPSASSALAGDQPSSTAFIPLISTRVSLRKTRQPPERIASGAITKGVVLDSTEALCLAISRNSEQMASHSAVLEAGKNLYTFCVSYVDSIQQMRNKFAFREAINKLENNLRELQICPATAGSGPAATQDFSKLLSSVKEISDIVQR

[5] = Reduction of FN1 mRNA expression in human HSC cells at 1 uM by RT-PCR analysis; assay type: functional, cell-based; method in brief: as §1
[6] = Reduction of COL1A1 mRNA expression in healthy human ISEMF at 1 uM by RT-PCR analysis; assay type: functional; method in brief: as §1
[7] = Cytotoxicity against crohn's disease patient isolated ISEMF assessed as cell viability at 1 uM after 72 hrs by MTT assay; settings: human
Method in brief: (§2)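 MTT viability in primary human HSCs or ISEMFs seeded at 2 × 10³ cells/well. Cells were exposed to compound for 72 h, then to MTT 0.50 mg/ml for 4 h. Viability is expressed as % of the respective untreated cells. Triplicate per isolated cell batch.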

[8] = Reduction of TIMP1 mRNA expression in crohn's disease patient isolated ISEMF at 1 uM by RT-PCR analysis; assay type: functional; settings: Homo sapiens; method in brief: as §1
[9] = Cytotoxicity against human HSC cells assessed as cell viability at 1 uM after 72 hrs by MTT assay; assay type: cell-based; method in brief: as §2
[10] = Reduction of COL1A1 mRNA expression in healthy human HSC cells at 1 uM by RT-PCR analysis; assay type: functional, cell-based; method in brief: as §1
Homo sapiens [11] = species on record: Homo sapiens; assay: Inhibition of human PI3K using phosphatidylinositol 4,5-diphosphate as substrate at 1 uM measured after 20 mins at 30 degC by liquid scintillation counting method in presence of [gamma-32P]-ATP
[12] = Reduction of COL1A1 mRNA expression in crohn's disease patient isolated ISEMF at 1 uM by RT-PCR analysis; assay type: functional; settings: Homo sapiens; method in brief: as §1
[13] = target: Platelet-derived growth factor receptor beta (Homo sapiens) (UniProt P09619); assay: Inhibition of human PDGFR-beta at 1 uM measured after 20 mins at 30 degC by liquid scintillation counting method in presence of [gamma-32P]-ATP
Platelet-derived growth factor receptor beta (Homo sapiens), sequence (P09619 whole entry): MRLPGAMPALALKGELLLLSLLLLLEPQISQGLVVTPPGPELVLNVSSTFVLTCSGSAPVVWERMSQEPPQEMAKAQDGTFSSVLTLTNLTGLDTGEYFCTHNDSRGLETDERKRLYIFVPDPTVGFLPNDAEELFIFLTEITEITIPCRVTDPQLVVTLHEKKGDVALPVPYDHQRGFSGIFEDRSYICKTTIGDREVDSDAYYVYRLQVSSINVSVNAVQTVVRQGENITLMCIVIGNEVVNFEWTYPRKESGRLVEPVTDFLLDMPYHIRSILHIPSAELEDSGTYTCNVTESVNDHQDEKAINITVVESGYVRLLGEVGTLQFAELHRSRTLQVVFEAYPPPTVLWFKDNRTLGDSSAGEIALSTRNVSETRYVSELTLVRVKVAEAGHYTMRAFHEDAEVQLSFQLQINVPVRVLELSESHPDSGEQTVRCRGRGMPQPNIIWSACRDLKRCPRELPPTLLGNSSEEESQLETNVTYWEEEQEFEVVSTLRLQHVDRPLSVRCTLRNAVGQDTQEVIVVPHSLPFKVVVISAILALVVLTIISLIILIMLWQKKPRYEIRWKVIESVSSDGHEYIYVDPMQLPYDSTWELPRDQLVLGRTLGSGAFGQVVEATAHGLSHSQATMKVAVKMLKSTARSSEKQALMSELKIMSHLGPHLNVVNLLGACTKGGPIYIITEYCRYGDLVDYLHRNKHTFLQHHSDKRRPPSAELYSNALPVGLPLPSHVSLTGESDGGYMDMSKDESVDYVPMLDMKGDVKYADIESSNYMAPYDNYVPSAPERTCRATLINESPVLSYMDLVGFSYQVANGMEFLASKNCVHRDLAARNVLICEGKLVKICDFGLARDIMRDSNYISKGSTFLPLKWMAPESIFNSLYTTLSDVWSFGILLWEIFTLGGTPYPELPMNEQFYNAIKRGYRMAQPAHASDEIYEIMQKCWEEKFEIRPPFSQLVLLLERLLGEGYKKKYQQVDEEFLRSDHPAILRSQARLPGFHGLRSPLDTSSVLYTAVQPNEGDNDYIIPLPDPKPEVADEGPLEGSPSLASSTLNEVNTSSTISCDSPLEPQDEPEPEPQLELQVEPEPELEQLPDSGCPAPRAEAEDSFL

[14] = target: Serine/threonine-protein kinase mTOR (Homo sapiens) (UniProt P42345); assay: Inhibition of human mTOR using PHAS-1 as substrate at 1 uM measured after 20 mins at 30 degC by liquid scintillation counting method in presence of [gamma-32P]-ATP
[15] = target: Fibroblast growth factor receptor 1 (Homo sapiens) (UniProt P11362); assay: Inhibition of human FGFR1 using myelin basic protein as substrate at 1 uM measured after 20 mins at 30 degC by liquid scintillation counting method in presence of [gamma-32P]-ATP
Fibroblast growth factor receptor 1 (Homo sapiens), sequence (P11362 22-822 limits assumed): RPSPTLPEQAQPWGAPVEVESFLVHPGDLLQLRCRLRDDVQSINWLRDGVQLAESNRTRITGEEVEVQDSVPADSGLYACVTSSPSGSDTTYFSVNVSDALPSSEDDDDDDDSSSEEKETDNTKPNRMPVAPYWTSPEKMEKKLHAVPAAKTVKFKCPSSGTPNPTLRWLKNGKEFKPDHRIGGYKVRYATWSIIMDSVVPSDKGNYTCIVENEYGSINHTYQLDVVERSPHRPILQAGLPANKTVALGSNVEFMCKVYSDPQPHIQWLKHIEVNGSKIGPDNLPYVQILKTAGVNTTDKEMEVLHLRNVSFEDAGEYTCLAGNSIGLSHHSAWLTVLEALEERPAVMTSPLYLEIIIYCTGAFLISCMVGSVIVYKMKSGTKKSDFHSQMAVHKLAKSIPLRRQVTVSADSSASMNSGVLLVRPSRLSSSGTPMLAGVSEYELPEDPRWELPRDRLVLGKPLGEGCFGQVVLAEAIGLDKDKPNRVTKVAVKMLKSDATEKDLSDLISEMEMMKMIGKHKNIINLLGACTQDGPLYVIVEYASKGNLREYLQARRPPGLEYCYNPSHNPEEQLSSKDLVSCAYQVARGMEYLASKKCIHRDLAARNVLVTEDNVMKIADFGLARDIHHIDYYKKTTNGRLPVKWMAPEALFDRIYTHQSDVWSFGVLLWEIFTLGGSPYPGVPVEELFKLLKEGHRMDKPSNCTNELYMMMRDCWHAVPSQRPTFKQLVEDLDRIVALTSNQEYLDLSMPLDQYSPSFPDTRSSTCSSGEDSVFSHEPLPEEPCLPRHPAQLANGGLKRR

[16] = target: Vascular endothelial growth factor receptor 2 (Homo sapiens) (UniProt P35968); assay: Inhibition of human KDR using […] as substrate at 1 uM measured after 20 mins at 30 degC by liquid scintillation counting method in presence of [gamma-32P]-ATP
Vascular endothelial growth factor receptor 2 (Homo sapiens), sequence (P35968 whole entry): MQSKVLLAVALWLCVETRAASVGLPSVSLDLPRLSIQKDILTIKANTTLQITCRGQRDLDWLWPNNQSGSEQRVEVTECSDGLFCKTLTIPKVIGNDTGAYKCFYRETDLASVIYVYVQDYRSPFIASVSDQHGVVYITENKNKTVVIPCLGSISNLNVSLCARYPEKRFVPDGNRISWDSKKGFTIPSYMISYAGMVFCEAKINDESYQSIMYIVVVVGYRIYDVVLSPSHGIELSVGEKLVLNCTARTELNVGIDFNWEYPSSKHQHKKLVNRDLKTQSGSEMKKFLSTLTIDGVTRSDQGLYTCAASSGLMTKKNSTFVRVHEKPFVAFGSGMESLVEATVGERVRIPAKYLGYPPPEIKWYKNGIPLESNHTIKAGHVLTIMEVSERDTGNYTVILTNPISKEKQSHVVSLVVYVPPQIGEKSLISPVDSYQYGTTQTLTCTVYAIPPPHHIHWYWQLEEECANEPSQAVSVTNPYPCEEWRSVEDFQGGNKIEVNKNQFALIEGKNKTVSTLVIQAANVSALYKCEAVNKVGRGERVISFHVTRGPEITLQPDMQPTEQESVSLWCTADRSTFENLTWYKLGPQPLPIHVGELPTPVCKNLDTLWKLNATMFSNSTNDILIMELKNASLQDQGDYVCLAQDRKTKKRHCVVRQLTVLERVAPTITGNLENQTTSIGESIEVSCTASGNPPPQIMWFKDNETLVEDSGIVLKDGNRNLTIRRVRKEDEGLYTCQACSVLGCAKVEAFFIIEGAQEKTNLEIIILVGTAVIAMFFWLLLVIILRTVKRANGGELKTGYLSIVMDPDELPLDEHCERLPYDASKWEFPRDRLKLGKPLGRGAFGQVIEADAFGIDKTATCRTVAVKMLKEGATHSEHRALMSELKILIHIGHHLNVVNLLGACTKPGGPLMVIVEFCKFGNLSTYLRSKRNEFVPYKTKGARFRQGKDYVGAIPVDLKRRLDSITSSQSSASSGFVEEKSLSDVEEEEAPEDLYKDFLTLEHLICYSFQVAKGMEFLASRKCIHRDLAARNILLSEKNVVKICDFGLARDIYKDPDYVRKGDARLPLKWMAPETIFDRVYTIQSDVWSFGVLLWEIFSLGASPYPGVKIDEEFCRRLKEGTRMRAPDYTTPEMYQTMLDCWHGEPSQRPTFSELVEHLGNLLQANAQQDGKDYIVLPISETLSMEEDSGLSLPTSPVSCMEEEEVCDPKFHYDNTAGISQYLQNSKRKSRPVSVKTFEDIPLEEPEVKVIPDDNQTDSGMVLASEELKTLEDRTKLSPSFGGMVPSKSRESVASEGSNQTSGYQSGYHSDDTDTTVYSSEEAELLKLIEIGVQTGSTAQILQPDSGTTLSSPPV

[17] = Cytotoxicity against healthy human ISEMF assessed as cell viability at 1 uM after 72 hrs by MTT assay; method in brief: as §2
[18] = Reduction of FN1 mRNA expression in healthy human ISEMF at 1 uM by RT-PCR analysis; assay type: functional; method in brief: as §1
[19] = Reduction of TIMP1 mRNA expression in healthy human ISEMF at 1 uM by RT-PCR analysis; assay type: functional; method in brief: as §1
Homo sapiens [20] = species on record: Homo sapiens; assay: Antiproliferative activity against VEGF induced healthy human ISEMF at 1 uM after 72 hrs by carboxyfluorescein diacetate succinimidyl ester dye-based FACS flow cytometric method; assay type: functional
Method in brief: (§3)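 Primary human HSCs (from collagenase/pronase digests of non-pathological liver, Percoll gradient) or ISEMFs (from collagenase-digested gut biopsies, CD90-checked) were CFSE-loaded for 10 min at 37 °C in PBS with 0.1% BSA. Loading was quenched with 5 volumes of ice-cold medium. After 16 h, cells were washed and given compound plus 1 ng/ml VEGF for 72 h. Read-out was dye partitioning by flow cytometry, as % CFSE-positive cells. Duplicate per cell batch; mean ± SE.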

Homo sapiens [21] = species on record: Homo sapiens; assay: Antiproliferative activity against VEGF induced crohn's disease patient isolated ISEMF at 1 uM after 72 hrs by carboxyfluorescein diacetate succinimidyl ester dye-based FACS flow cytometric method; assay type: functional; method in brief: as §3
HSC = assay: Antiproliferative activity against VEGF induced human HSC cells at 1 uM after 72 hrs by carboxyfluorescein diacetate succinimidyl ester dye-based FACS flow cytometric method; assay type: functional, cell-based; method in brief: as §3
[22] = target: T1, MAP kinase p38 (Homo sapiens) (UniProt O15264+Q15759+Q16539+P53778); assay: Inhibition of p38 MAPK phosphorylation in crohn's disease patient isolated ISEMF at 1 uM after 4 hrs by western blotting analysis
Method in brief: (§4)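 Primary human cells were treated with compound for 4 h. Lysates were made in RIPA buffer with phosphatase and protease inhibitors and cleared by centrifugation. Proteins were run on 10% SDS-PAGE and blotted to nitrocellulose. Blots were probed for phospho-p38 MAPK with an HRP secondary and ECL detection, then reprobed for total p38 MAPK as loading control. Duplicate experiments.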

[23] = target: T1, MAP kinase p38 (Homo sapiens); assay: Inhibition of p38 MAPK phosphorylation in human HSC cells at 1 uM after 4 hrs by western blotting analysis; assay type: cell-based; method in brief: as §4

Compound	Activity [1]	Activity [2]	inhibition [3] [%]	inhibition [4] [%]	Activity [5]	Activity [6]	Activity [7]	Activity [8]	Activity [9]	Activity [10]	inhibition (Homo sapiens [11]) [%]	Activity [12]	inhibition [13] [%]	inhibition [14] [%]	inhibition [15] [%]	inhibition [16] [%]	Activity [17]	Activity [18]	Activity [19]	also measured
COc1cc2ncn(Cc3cccc(Br)c3)c(=O)c2cc1OC	inactive	inactive	0	0	inactive	inactive	Non-toxic	inactive	Non-toxic	inactive	15	inactive	22	18	11	31	Non-toxic	inactive	inactive	
Clc1ccc(Nc2nnc(Cc3ccncc3)c3ccccc23)cc1 [VATALANIB]	Active	Active	16	25	Active	Active	Toxic	Active	Toxic	Active	18	Active	72	49	31		Toxic	inactive	inactive	
COc1cc2ncn(CC(=O)c3ccc(Br)cc3)c(=O)c2cc1OC	Active	Active	4	0	Active		Non-toxic	Active	Non-toxic		0		1	17	7	53	Non-toxic	inactive	inactive	
COc1cc2ncn(Cc3ccc(Br)cc3)c(=O)c2cc1OC			0	0							0		0	25	14	25				
O=c1c2cc3c(cc2ncn1CC(O)c1cccc(Cl)c1)OCCO3 (stereo not drawn)	inactive	inactive	0	1	inactive	inactive	Non-toxic	inactive	Non-toxic	inactive	0	inactive	0	1	5	26	Non-toxic	inactive	inactive	
O=C(Cn1cnc2cc3c(cc2c1=O)OCCO3)c1ccc(Br)cc1			0	0		Active	Non-toxic		Non-toxic	Active	17	Active	1	23	18	35	Non-toxic			
O=c1c2cc3c(cc2ncn1Cc1ccc(Br)cc1)OCO3	inactive	inactive	0	0	inactive	inactive	Non-toxic	inactive	Non-toxic	inactive	7	inactive	45	17	1	27	Non-toxic	inactive	inactive	Activity (Homo sapiens [20]): Active; Activity (Homo sapiens [21]): Active; Activity (HSC): Active
O=c1c2cc3c(cc2ncn1Cc1ccc(-c2ccccc2)cc1)OCCO3			5	0		Active	Non-toxic		Non-toxic	Active	25	Active	13	37	10	45	Non-toxic			
O=c1c2cc3c(cc2ncn1Cc1ccc(Br)cc1)OCCO3			0	0							0		1	13	1	12				
O=c1c2cc3c(cc2ncn1Cc1ccc(-c2ccccc2)cc1)OCO3			0	4							0		4	10	6	25				
O=c1c2cc3c(cc2ncn1Cc1cccc(Br)c1)OCCO3			0	0							28		0	28	7	12				
COc1cc2ncn(Cc3cccc(-c4ccccc4)c3)c(=O)c2cc1OC			0	0							21		4	34	13	33				
O=c1c2cc3c(cc2ncn1Cc1cccc(-c2ccccc2)c1)OCO3			0	0		Active	Non-toxic		Non-toxic	Active	0	Active	0	0	8	35	Non-toxic			
O=C(Cn1cnc2cc3c(cc2c1=O)OCCO3)c1cccc(Br)c1			0	0		Active	Non-toxic		Non-toxic	Active	35	Active	4	2	18	36	Non-toxic			inhibition [22]: Active; inhibition [23]: Active
